Experimental data reported in ChEMBL document CHEMBL3797085, “Structure-Based Design and Synthesis of Novel Inhibitors Targeting HDAC8 from Schistosoma mansoni for the Treatment of Schistosomiasis” (J Med Chem, 2016).

Columns and labels:
Histone deacetylase 8 [1] = target: T1, Histone deacetylase 8 (Schistosoma mansoni, UniProt A5H660); test: Inhibition of recombinant Schistosoma mansoni HDAC8 expressed in Escherichia coli using Fluor de Lys as substrate preincubated for 90 mins followed by BML-KI176 addition measured after 45 mins by fluorescence assay
T1 sequence (A5H660 whole entry): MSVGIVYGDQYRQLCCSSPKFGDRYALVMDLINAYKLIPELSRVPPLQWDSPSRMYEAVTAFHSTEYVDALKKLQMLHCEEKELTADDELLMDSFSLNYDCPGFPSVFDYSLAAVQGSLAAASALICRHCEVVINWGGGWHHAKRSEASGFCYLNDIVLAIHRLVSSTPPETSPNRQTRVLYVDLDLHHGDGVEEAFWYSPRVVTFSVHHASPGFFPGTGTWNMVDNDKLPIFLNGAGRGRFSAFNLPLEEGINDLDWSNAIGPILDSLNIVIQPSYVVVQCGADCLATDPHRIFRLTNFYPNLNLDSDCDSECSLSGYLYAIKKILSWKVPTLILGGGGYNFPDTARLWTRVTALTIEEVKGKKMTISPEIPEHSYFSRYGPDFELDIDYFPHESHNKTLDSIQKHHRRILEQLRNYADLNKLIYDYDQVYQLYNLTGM
In short: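 smHDAC8 produced in E. coli. Fluor de Lys kit: compound, Fluor de Lys-HDAC8 substrate (50 µM) and enzyme incubated 90 min at 37°C, then Developer II for 45 min at 30°C. Reaction stopped with trichostatin A (2 µM). Fluorescence read at ex 390/em 460 nm. IC50 given as mean ± S.E.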

Schistosoma mansoni [2] = test: Antiparasitic activity against schistosomula stage of Schistosoma mansoni assessed as parasite viability at 10 uM after 48 hrs by Alamar Blue assay relative to control; type: functional
In short: (§1)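 Mechanically transformed S. mansoni schistosomula, 100 per well, in Medium 199 with 10% FCS, penicillin, streptomycin and rifampicin, held 3 h at 37°C/5% CO2 before use. […] Resazurin added at 48 h; fluorescence (ex 530/em 590 nm) read 24 h later, corrected for drug-medium background. Ethanol-killed larvae as dead control. Triplicate wells, two biological replicates.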

[3] = Cytotoxicity against HEK293 cells assessed as cell viability at 50 uM after 24 hrs by Alamar Blue assay relative to control; type: cell-based; settings: human, read-out: Activity
In short: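 AlamarBlue added after 24 h, incubated a further 21 h; resorufin fluorescence ex 560/em 590 nm. Triplicates; viability relative to untreated cells; daunorubicin positive control.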

Schistosoma mansoni [4] = test: Antiparasitic activity against schistosomula stage of Schistosoma mansoni assessed as parasite viability at 20 uM after 48 hrs by Alamar Blue assay relative to control; type: functional; in short: as §1
[5] = target: T2, Protein deacetylase HDAC6 (Homo sapiens, UniProt Q9UBN7); test: Inhibition of recombinant human HDAC6 using Cbz-(Ac)Lys-AMC as substrate preincubated for 90 mins followed by trypsin addition measured after 20 mins by fluorescence assay
T2 sequence (Q9UBN7 whole entry): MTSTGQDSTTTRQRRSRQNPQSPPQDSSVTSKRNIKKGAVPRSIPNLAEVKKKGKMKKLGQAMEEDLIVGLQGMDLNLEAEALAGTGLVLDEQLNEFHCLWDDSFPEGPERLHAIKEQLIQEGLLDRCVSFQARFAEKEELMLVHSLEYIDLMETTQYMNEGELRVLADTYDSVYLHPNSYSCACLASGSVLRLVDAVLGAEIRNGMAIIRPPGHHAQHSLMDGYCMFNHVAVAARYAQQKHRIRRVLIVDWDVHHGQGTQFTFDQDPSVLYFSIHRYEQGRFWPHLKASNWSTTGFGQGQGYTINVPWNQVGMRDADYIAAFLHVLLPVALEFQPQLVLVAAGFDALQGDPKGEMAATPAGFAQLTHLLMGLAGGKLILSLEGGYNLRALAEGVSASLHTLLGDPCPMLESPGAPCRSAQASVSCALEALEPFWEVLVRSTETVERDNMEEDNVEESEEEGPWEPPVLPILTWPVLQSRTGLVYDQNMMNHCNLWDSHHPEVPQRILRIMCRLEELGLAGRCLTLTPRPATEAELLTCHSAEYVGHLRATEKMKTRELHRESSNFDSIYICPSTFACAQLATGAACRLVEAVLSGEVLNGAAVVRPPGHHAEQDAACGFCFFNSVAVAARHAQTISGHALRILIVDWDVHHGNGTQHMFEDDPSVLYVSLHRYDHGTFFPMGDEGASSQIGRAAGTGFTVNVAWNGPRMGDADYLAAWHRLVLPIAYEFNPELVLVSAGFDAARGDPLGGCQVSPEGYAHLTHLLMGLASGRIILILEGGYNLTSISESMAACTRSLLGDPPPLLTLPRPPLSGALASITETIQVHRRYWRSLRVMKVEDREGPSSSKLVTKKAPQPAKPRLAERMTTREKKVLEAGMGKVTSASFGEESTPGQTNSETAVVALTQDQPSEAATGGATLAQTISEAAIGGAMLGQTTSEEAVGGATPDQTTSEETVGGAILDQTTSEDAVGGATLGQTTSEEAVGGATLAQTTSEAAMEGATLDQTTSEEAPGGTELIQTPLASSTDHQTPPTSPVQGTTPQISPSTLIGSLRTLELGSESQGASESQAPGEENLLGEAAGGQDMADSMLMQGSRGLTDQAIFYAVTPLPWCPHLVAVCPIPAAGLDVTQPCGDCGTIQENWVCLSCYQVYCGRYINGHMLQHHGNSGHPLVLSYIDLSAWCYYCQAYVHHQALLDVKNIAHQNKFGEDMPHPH

Histone deacetylase 1 = Histone deacetylase 1 (Homo sapiens, UniProt Q13547); test: Inhibition of recombinant human HDAC1 using Cbz-(Ac)Lys-AMC as substrate preincubated for 90 mins followed by trypsin addition measured after 20 mins by fluorescence assay
Chain of Histone deacetylase 1 (Q13547 whole entry): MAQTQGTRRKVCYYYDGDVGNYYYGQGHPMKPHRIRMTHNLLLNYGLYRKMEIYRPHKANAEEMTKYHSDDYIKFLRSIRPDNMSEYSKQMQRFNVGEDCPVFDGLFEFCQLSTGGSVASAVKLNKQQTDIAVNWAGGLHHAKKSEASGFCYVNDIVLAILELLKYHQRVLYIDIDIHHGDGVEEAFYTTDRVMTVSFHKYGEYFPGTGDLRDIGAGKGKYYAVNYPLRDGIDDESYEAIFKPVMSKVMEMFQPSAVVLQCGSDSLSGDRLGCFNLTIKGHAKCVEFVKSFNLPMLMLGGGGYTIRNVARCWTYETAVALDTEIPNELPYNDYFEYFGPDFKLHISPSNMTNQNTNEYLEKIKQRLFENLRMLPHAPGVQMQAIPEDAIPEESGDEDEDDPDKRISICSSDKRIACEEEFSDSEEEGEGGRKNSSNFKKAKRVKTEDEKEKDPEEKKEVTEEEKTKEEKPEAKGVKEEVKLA

Histone deacetylase 8 [6] = target: T3, Histone deacetylase 8 (Homo sapiens, UniProt Q9BY41); test: Inhibition of recombinant human HDAC8 using Fluor de Lys as substrate preincubated for 90 mins followed by BML-KI176 addition measured after 45 mins by fluorescence assay
T3 sequence (Q9BY41 whole entry): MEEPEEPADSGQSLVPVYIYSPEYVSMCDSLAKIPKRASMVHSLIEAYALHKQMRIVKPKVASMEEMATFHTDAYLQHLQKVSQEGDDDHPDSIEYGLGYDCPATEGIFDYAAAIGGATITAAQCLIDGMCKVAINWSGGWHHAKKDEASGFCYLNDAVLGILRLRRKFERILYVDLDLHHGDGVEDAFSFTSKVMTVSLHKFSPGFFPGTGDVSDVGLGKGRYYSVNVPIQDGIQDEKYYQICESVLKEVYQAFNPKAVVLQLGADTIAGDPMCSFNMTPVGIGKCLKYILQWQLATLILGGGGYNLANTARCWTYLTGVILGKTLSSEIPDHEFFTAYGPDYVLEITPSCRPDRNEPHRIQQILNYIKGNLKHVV

Row | IC50 (Histone deacetylase 8 [1]; read-out: IC50) | IC50 ([5]; read-out: IC50) | IC50 (Histone deacetylase 1; read-out: IC50) | IC50 (Histone deacetylase 8 [6]; read-out: IC50) | IC50 (Histone deacetylase 8 [1]) | IC50 [5] | IC50 (Histone deacetylase 1) | IC50 (Histone deacetylase 8 [6]) | SMILES | Activity (Schistosoma mansoni [2]) | viability at 24 h, 50 µM [3] | Activity (Schistosoma mansoni [4])
1 | 394 nM |  |  |  |  |  |  |  | O=C(NO)c1ccc(Cl)c(NC(=O)c2ccc([N+](=O)[O-])cc2)c1 | 85.3% | 79.1% | 68.1%
2 | 268 nM |  |  |  |  |  |  |  | COc1ccc(C(=O)NO)cc1OCc1ccccc1 |  |  | 
3 | 140 nM | 140 nM | 2400 nM | 342 nM |  |  |  |  | O=C(NO)c1ccc(C(F)(F)F)c(NC(=O)c2ccccc2)c1 | 99.9% | 96% | 77.4%
4 | 485 nM | 2400 nM | 20000 nM | 19.8 nM |  |  |  |  | COc1ccc(C(=O)NO)cc1S(=O)(=O)Nc1ccc(C)cc1 | 77.7% | 80.2% | 73.8%
5 | 305 nM | 1000 nM | 4400 nM | 438 nM |  |  |  |  | CCOc1ccc(C(=O)Nc2cc(C(=O)NO)ccc2OC)cc1 |  | 87.7% | 
6 | 67 nM | 120 nM | 11600 nM | 120 nM |  |  |  |  | O=C(NO)c1ccc(Cl)c(NC(=O)c2ccccc2)c1 | 84.7% | 72.2% | 
7 | 3630 nM |  | 130000 nM | 830 nM |  |  |  |  | O=C(NO)c1cccc(NC2CCCCC2)c1 | 82.7% | 70.7% | 
8 | 150 nM | 150 nM | 7400 nM | 191 nM |  |  |  |  | O=C(NO)c1ccc(Br)c(NC(=O)c2ccccc2)c1 | 70.8% | 64.3% | 63.1%
9 | 378 nM | 1500 nM | 9400 nM | 214 nM |  |  |  |  | O=C(NO)c1ccc(Cl)c(NC(=O)c2cccc(OCc3ccccc3)c2)c1 | 73.8% | 74.4% | 68.6%
10 |  |  |  |  | Not Active | Not Active | Not Active | Not Active | COC(=O)c1ccc(OC)c(NC(=O)c2ccc(-c3ccccc3)cc2)c1 |  | 47.2% | 
11 |  |  |  |  |  |  |  |  | O=C(C1CCCCC1)N1CC(=O)N2CCc3ccccc3C2C1 (stereo not drawn) [PRAZIQUANTEL] | 92% |  | 89%
12 | 699 nM | 3100 nM | 9600 nM | 211 nM |  |  |  |  | COc1ccc(C(=O)NO)cc1NC(=O)c1ccccc1Cl | 89.5% | 96.9% | 66.5%
13 | 396 nM | 300 nM | 6400 nM | 449 nM |  |  |  |  | O=C(NO)c1ccc(Cl)c(NC(=O)c2cccc(Oc3ccccc3)c2)c1 | 62.9% | 62% | 55%
14 | 468 nM |  |  | 582 nM |  |  |  |  | O=C(NO)c1cccc(NC(=O)c2ccccc2)c1 | 79.2% |  | 75.6%
15 | 183 nM | 5100 nM | 28900 nM | 512 nM |  |  |  |  | COc1ccc(C(=O)NO)cc1NC(=O)Cc1ccccc1 | 83.3% | 88.7% | 82.8%
16 | 129 nM | 1300 nM | 4600 nM | 172 nM |  |  |  |  | CCOc1ccc(C(=O)NO)cc1NC(=O)c1ccccc1 | 89.7% | 70.4% | 
17 | 96.1 nM | 90 nM | 2700 nM | 30.3 nM |  |  |  |  | Cc1ccc(C(=O)NO)cc1NC(=O)c1ccc2ccccc2n1 | 74.9% |  | 59.4%
18 | 9290 nM | 8600 nM | 42300 nM | 2190 nM |  |  |  |  | O=C(NO)c1cccc(N(Cc2ccccc2)Cc2ccccc2)c1 | 77.9% | 7.7% | 74.6%
19 | 190 nM | 2500 nM | 2300 nM | 88.3 nM |  |  |  |  | COc1ccc(C(=O)NO)cc1NC(=O)c1ccccc1 | 77.4% | 67.3% | 74.8%
20 | 267 nM |  |  |  |  |  |  |  | CCCOc1ccc(C(=O)NO)cc1NC(=O)c1ccccc1 |  | 97.4% | 
21 | 116 nM | 900 nM | 8400 nM | 204 nM |  |  |  |  | Cc1ccc(C(=O)NO)cc1NC(=O)c1ccccc1 | 82.9% | 71.2% | 72.4%
22 | 290 nM |  |  |  |  |  |  |  | COc1ccc(C(=O)NO)cc1NC(=O)c1cccc(-c2ccccc2)c1 | 58.8% | 76.2% | 57%
23 | 146 nM | 900 nM | 2900 nM | 240 nM |  |  |  |  | COc1ccc(C(=O)NO)cc1NC(=O)c1ccc(Cl)cc1 |  | 92.6% | 
24 | 1220 nM | 1300 nM | 9800 nM | 620 nM |  |  |  |  | O=C1CCSc2ccc(C(=O)NO)cc2N1 |  |  | 
25 | 8200 nM |  |  | 582 nM |  |  |  |  | O=C(NO)c1ccc2ccccc2n1 | 95.6% | 73.3% | 
26 | 979 nM | 150 nM | 8500 nM | 1080 nM |  |  |  |  | O=C(NO)c1ccc(Cl)c(NC(=O)c2ccc(Oc3ccccc3)cc2)c1 |  |  | 
27 |  |  |  |  | Not Active | Not Active | Not Active | Not Active | COc1ccc(C(=O)O)cc1NC(=O)c1ccc(-c2ccccc2)cc1 |  |  | 

Row | SMILES | IC50 (Histone deacetylase 8 [1]; read-out: IC50) | IC50 ([5]; read-out: IC50) | IC50 (Histone deacetylase 1; read-out: IC50) | IC50 (Histone deacetylase 8 [6]; read-out: IC50) | IC50 (Histone deacetylase 8 [1]) | IC50 [5] | IC50 (Histone deacetylase 1) | IC50 (Histone deacetylase 8 [6]) | Activity (Schistosoma mansoni [2]) | viability at 24 h, 50 µM [3] | Activity (Schistosoma mansoni [4])
28 | CC1Sc2ccc(C(=O)NO)cc2NC1=O (stereo not drawn) | 1480 nM | 3600 nM | 27500 nM | 970 nM |  |  |  |  |  |  | 
29 | COc1ccc(Cn2ccc3ccc(C(=O)NO)cc32)cc1 | 436 nM |  |  |  |  |  |  |  | 70.6% |  | 62.3%
